According to ChEMBL document CHEMBL4819011, “Structure-based discovery of 1H-indole-2-carboxamide derivatives as potent ASK1 inhibitors for potential treatment of ulcerative colitis” (Eur J Med Chem, 2021):
Calls of active or inactive are those of the source. The rule behind the calls is not given here.

Key:
[1] = test system: Mus musculus; experiment: Anti-ulcerative colitis activity against DSS-induced ulcerative colitis ICR mouse model assessed as decrease of colonic tissue damage at 25 mg/kg, po qd measured after 7 days by H and E staining method; assay type: functional, organism-based; conditions: time 7.0 day
In short: (§1)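 ICR mice given 3% DSS in drinking water for 7 days with 25 mg/kg po qd in CMC-Na vehicle. At sacrifice, colons fixed in 4% formaldehyde, paraffin-embedded, sectioned at 4 µm and stained with hematoxylin and eosin. Histopathology examined by light microscopy.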

[2] = biological target: T1, Mitogen-activated protein kinase kinase kinase 5 (Mus musculus) (UniProt O35099); experiment: In vivo inhibition of ASK1 in DSS-induced ulcerative colitis ICR mouse model assessed as downregulation of phosphorylation of p38 in colon at 25 mg/kg, po qd measured after 7 days by western blot assay; assay type: functional, organism-based; conditions: time 7.0 day
T1 sequence (whole entry): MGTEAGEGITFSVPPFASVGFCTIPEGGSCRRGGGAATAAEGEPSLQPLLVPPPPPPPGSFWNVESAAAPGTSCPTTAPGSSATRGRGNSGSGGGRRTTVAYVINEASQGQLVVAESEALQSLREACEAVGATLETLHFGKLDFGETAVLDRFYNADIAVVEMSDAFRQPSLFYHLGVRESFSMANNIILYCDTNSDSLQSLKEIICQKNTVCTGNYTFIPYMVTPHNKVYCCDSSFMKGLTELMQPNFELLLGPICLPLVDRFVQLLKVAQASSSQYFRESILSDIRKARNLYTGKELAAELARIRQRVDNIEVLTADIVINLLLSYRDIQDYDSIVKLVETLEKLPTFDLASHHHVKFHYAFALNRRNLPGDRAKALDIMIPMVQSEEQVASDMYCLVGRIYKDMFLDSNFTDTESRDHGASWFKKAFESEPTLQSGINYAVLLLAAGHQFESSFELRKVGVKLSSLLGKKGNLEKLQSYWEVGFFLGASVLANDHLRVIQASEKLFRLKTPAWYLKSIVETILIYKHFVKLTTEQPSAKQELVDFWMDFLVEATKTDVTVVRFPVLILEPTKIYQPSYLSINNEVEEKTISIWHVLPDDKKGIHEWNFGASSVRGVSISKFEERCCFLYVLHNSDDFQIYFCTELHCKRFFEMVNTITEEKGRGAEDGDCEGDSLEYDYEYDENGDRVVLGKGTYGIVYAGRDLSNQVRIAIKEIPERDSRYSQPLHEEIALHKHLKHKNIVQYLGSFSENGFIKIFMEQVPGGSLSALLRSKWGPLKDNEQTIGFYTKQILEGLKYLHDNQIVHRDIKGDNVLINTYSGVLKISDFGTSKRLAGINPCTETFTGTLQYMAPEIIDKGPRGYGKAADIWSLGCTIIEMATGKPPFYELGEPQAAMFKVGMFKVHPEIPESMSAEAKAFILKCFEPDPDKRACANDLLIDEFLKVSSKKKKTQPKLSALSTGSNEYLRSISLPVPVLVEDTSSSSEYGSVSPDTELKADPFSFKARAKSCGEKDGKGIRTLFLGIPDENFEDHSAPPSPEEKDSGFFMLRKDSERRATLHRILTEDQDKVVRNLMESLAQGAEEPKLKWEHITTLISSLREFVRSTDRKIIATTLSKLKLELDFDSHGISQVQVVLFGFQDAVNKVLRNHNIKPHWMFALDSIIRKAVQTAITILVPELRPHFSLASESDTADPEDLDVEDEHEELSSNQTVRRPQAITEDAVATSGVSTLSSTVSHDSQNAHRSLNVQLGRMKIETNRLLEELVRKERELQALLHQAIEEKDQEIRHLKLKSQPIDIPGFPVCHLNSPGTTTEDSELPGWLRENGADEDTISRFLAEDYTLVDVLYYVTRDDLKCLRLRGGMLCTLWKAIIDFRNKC
In short: (§2)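 Colons from ICR mice given 7 days of DSS plus 25 mg/kg po qd. Tissue homogenised in ice-cold RIPA buffer and protein quantified by BCA. Proteins separated by SDS-PAGE, transferred to PVDF and blocked in 5% BSA. Probed overnight at 4 °C for total and phospho ASK1, MKK3/6, MKK4/7, p38 and JNK, with GAPDH as loading control. Detected with HRP anti-rabbit secondary and ECL. Phosphorylated protein normalised to its unphosphorylated form.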

[3] = test system: Mus musculus; experiment: Anti-ulcerative colitis activity against DSS-induced ulcerative colitis ICR mouse model assessed as decrease of infiltration of inflammatory cells in colon at 25 mg/kg, po qd measured after 7 days by H and E staining method; assay type: functional, organism-based; conditions: time 7.0 day; in short: as §1
[4] = test system: Mus musculus; experiment: Anti-inflammatory activity against DSS-induced ulcerative colitis ICR mouse model assessed as decrease of IL-6 level in colon at 25 mg/kg, po qd measured after 7 days by ELISA; assay type: functional, organism-based; conditions: time 7.0 day
In short: (§3)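 Colon tissue collected from ICR mice after 7 days of 3% DSS drinking water plus 25 mg/kg po qd dosing. Tissue homogenised and centrifuged; IL-1β, IL-6 and TNF-α in the supernatant measured with mouse ELISA kits.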

[5] = test system: Mus musculus; experiment: Anti-inflammatory activity against DSS-induced ulcerative colitis ICR mouse model assessed as decrease of IL-1 beta level in colon at 25 mg/kg, po qd measured after 7 days by ELISA; assay type: functional, organism-based; conditions: time 7.0 day; in short: as §3
[6] = test system: Mus musculus; experiment: Anti-ulcerative colitis activity against DSS-induced ulcerative colitis ICR mouse model assessed as colon shortening at 25 mg/kg, po qd measured after 7 days (reference value: 26.7%); assay type: functional; conditions: time 7 day
In short: (§4)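 Male ICR mice (18–22 g, 6–8 weeks) given 3% DSS (w/v) in drinking water for 7 days, water changed every two days. Dosed 25 mg/kg po once daily in CMC-Na aqueous vehicle during DSS exposure; vehicle-treated water and DSS groups served as controls, n = 6 per group. Body weight, stool consistency and rectal bleeding recorded daily. DAI is the mean of the weight-loss (0–4), stool (0–2) and blood (0–2) scores. Colon length measured at sacrifice. Mean ± SEM.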

[7] = biological target: T1, Mitogen-activated protein kinase kinase kinase 5 (Mus musculus); experiment: In vivo inhibition of ASK1 in DSS-induced ulcerative colitis ICR mouse model assessed as downregulation of phosphorylation of MKK4/7 in colon at 25 mg/kg, po qd measured after 7 days by western blot assay; assay type: functional, organism-based; conditions: time 7.0 day; in short: as §2
[8] = biological target: T1, Mitogen-activated protein kinase kinase kinase 5 (Mus musculus); experiment: In vivo inhibition of ASK1 in DSS-induced ulcerative colitis ICR mouse model assessed as downregulation of phosphorylation of MKK3/6 in colon at 25 mg/kg, po qd measured after 7 days by western blot assay; assay type: functional, organism-based; conditions: time 7.0 day; in short: as §2
[9] = Oral bioavailability in Sprague-Dawley rat at 5 mg/kg measured for 24 hrs by LC-MS/MS analysis; assay type: ADME, organism-based; conditions: in vivo
[10] = test system: Mus musculus; experiment: Anti-inflammatory activity against DSS-induced ulcerative colitis ICR mouse model assessed as decrease of TNF-alpha level in colon at 25 mg/kg, po qd measured after 7 days by ELISA; assay type: functional, organism-based; conditions: time 7.0 day; in short: as §3
[11] = Volume of distribution at steady state in Sprague-Dawley rat at 1 mg/kg, iv measured for 24 hrs by LC-MS/MS analysis; assay type: ADME, organism-based; conditions: in vivo, read-out: Vdss
In short: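 Male SD rats, fasted 24 h, n = 3. Single iv dose of 1 mg/kg given as a solution in 10% DMAC + 10% (30% Solutol HS 15 in water) + 80% saline. Venous blood (about 150 µL) collected into heparin tubes at 0.083, 0.25, 0.5, 1, 2, 4, 8 and 24 h. Plasma protein-precipitated with ACN containing dexamethasone IS, analysed by LC-MS/MS. Parameters calculated in DAS 2.1.1; mean ± SD.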

[12] = biological target: T1, Mitogen-activated protein kinase kinase kinase 5 (Mus musculus); experiment: In vivo inhibition of ASK1 in DSS-induced ulcerative colitis ICR mouse model assessed as downregulation of phosphorylation of JNK in colon at 25 mg/kg, po qd measured after 7 days by western blot assay; assay type: functional, organism-based; conditions: time 7.0 day; in short: as §2
[13] = test system: Mus musculus; experiment: Anti-ulcerative colitis activity against DSS-induced ulcerative colitis ICR mouse model assessed as disease activity index score at 25 mg/kg, po qd measured after 7 days (reference value: 2.83 units); assay type: functional; conditions: time 7 day; in short: as §4
[14] = biological target: T1, Mitogen-activated protein kinase kinase kinase 5 (Mus musculus); experiment: In vivo inhibition of ASK1 in DSS-induced ulcerative colitis ICR mouse model assessed as downregulation of phosphorylation of ASK1 in colon at 25 mg/kg, po qd measured after 7 days by western blot assay; assay type: functional, organism-based; conditions: time 7.0 day; in short: as §2
[15] = test system: Mus musculus; experiment: Anti-ulcerative colitis activity against DSS-induced ulcerative colitis ICR mouse model assessed as recovery of body weight loss at 25 mg/kg, po qd measured after 7 days; assay type: functional, organism-based; conditions: time 7.0 day; in short: as §4

Q: For `Cc1cc(F)c(C(=O)Nc2cccc(-c3nncn3C(C)C)n2)cc1-n1cnc(C2CC2)c1` [SELONSERTIB], which Activity [1] is on record?
A: Active

Q: And the inhibition [2]?
A: Active

Q: What about the Activity [3] of the same compound?
A: Active

Q: What about the Activity [4] of the same compound?
A: Active

Q: What about the Activity [5] of the same compound?
A: Active

Q: And the Activity [6]?
A: 23.4%

Q: And the inhibition [7]?
A: Active

Q: What about the inhibition [8] of the same compound?
A: Active

Q: What about the bioavailability [9] of the same compound?
A: 75%

Q: And the Activity [10]?
A: Active

Q: And the Vd [11]?
A: 0.55 L/kg

Q: What about the inhibition [12] of the same compound?
A: Active

Q: What about the DAI score decrease [13] of the same compound?
A: 0.83

Q: What about the inhibition [14] of the same compound?
A: Active

Q: What about the Activity [15] of the same compound?
A: inactive
